These results are taken from ChEMBL document CHEMBL4680166, “Dual-functional conjugates improving cancer immunochemotherapy by inhibiting tubulin polymerization and indoleamine-2,3-dioxygenase” (Eur J Med Chem, 2020).

Activity calls are given as the source filed them. The rule behind the calls is not given here.

The subject of series [1] is HeLa. Briefly: Induction of apoptosis in human HeLa cells assessed as mitochondrial membrane potential dissipation by measuring increase in green fluorescence intensity at 0.5 uM incubated for 24 hrs by JC-1 staining based fluorescence microscopic analysis. It is filed as functional, cell-based.
Series [2] in a line: Toxicity in BALB/c nude mouse transfected with human HeLa cells assessed as spleen damage at 30 mg/kg/day, iv for 21 days by H&E staining based immunohistochemistry. Format: organism-based. Conditions: in vivo, 504 h, time 21 day. The method, boiled down:
(§1)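 HeLa xenografts were grown s.c. in male BALB/c nude mice, which received i.v. tail-vein doses once daily for 21 days in Tween 80/saline vehicle, with saline controls. After 3 weeks the mice were sacrificed. Organs from one mouse per group were fixed in 4% paraformaldehyde, paraffin-embedded and sectioned. Sections were dewaxed, stained with Harris hematoxylin and eosin-phloxine, and examined microscopically for histopathologic changes.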

Another series concerns PC-3. Description: Anticancer activity against human PC3 cells assessed as inhibition of cell proliferation measured after 72 hrs by MTT assay. Format: functional, cell-based. Conditions: PC-3, 72 h. Put shortly: (§2)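 Cells (A549, PC-3, HeLa, HUVEC) grown in DMEM with 10% FBS at 37 °C, 5% CO₂. Seeded at 5 × 10⁴ cells/well and allowed 24 h to attach, then exposed 72 h to a concentration series from DMSO stocks. MTT was added for 4 h and formazan dissolved in DMSO, read at 490 nm. Survival taken relative to untreated control. IC50 by Bliss method, three repeats.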
A general note: Tetrazolium assays rely on reduction of a dye to a coloured formazan, in cell work by metabolically active cells.

Series [3] concerns HeLa. Description: Antitumor activity against human HeLa cells xenografted in BALB/c mouse assessed as inhibition of tumor volume at 30 mg/kg/day, iv administered for 21 days by caliper analysis. The settings on record: 504 h, time 21 day. Format: functional. The method, boiled down: (§3)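 Male BALB/c nude mice, five weeks old, 18-22 g. Inoculated subcutaneously in the right armpit with 1 × 10⁷ HeLa cells/0.1 mL. At 120-150 mm³, randomized to four groups of five. Once-daily tail-vein injection for 21 days in Tween 80/physiological saline; controls received saline. Tumor volume measured every 2 days by caliper, V = AB²/2.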
(In general: Xenograft models place foreign cells or tissue in a host animal.)

Series [4] deals with HeLa. Description: Induction of apoptosis in human HeLa cells assessed as early apoptotic cells at 0.5 uM measured after 24 hrs by Annexin-V-FITC and PI staining based flow cytometry (reference value: 2.58%). Format: functional. The method, boiled down: (§4)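 HeLa cells were treated 24 h, washed twice in PBS and resuspended in binding buffer. Stained with annexin V-FITC and PI for 30 min in the dark at room temperature, then analysed by flow cytometry.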
Background: Flow cytometry measures light scatter and fluorescence of single cells or particles in a stream.

Series [5] concerns HeLa. Description: Inhibition of IDO1 expression in hIFNgamma-stimulated human HeLa cells assessed as decrease in kynurenine production at 0.1 uM measured after 48 hrs by reverse-phase HPLC analysis. It is filed as functional. The method, boiled down: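 HeLa cells were given fresh L-tryptophan-containing medium with hIFN-γ (25 ng/mL) plus compound for 48 h. Collected cells were treated with 20% trichloroacetic acid and centrifuged. Supernatant analysed by reversed-phase HPLC (ODS column, acetonitrile/water, 1.0 mL/min, […]).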

Series [6] in a line: Toxicity in BALB/c nude mouse transfected with human HeLa cells assessed as body weight changes at 30 mg/kg/day, iv for 21 days. Format: organism-based. Conditions: in vivo, 504 h, time 21 day. The method, boiled down: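 Five-week-old male BALB/c nude mice (18-22 g) were inoculated s.c. in the right armpit with HeLa cells (1 × 10⁷ cells/0.1 mL/mouse). At a tumour volume of 120-150 mm³, mice were randomised, five per group. Dosing was i.v. via the tail vein once daily for 21 days, in Tween 80/physiological saline; controls got an equal volume of saline. Body weight was recorded every 2 days.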

Series [7] can be described thus: Toxicity in BALB/c nude mouse transfected with human HeLa cells assessed as lung damage at 30 mg/kg/day, iv for 21 days by H&E staining based immunohistochemistry. It is filed as organism-based. Conditions: in vivo, 504 h, time 21 day. The method, boiled down: as §1
Series [8] can be described thus: Toxicity in BALB/c nude mouse transfected with human HeLa cells assessed as lung damage at 15 mg/kg/day, iv for 21 days by H&E staining based immunohistochemistry. The settings on record: in vivo, 504 h, time 21 day. It is filed as organism-based. The method, boiled down: (§5)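 After 3 weeks of daily iv dosing of HeLa-xenografted nude mice, organs were taken from one mouse per group. Fixed in 4% paraformaldehyde, paraffin-embedded and sectioned. Stained with Harris hematoxylin and eosin-phloxine, then examined microscopically for histopathology.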

The test system of the next series is HUVEC. Briefly: Cytotoxicity against HUVEC cells assessed as inhibition of cell proliferation measured after 72 hrs by MTT assay. Format: cell-based. The settings on record: Homo sapiens. Put shortly:
as §2

The target of the next series is Tubulin (Homo sapiens) (UniProt P68371+Q9H4B7+P0DPH7+P68366+Q13509+Q71U36+P04350+Q3ZCM7+P07437+P68363+Q9BQE3+Q6PEY2+Q13885+Q9BVA1+Q9BUF5). Description: Inhibition of tubulin polymerization in human HeLa cells assessed as disruption of microtubule network organization measured after 24 hrs by DAPI staining based immunofluorescence method. The settings on record: dose 0.1-0.5 µM. It is filed as cell-based. Put shortly:
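HeLa cells in six-well plates were treated 24 h. Fixed in 4% paraformaldehyde (37 °C, 15 min), permeabilised with 0.5% Triton X-100 and blocked with 10% goat serum. Incubated with α-tubulin primary antibody overnight, then fluorescent secondary antibody 1 h, with DAPI for nuclei. Imaged by confocal microscopy.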

Series [9] is described as follows: Toxicity in BALB/c nude mouse transfected with human HeLa cells assessed as heart damage at 15 mg/kg/day, iv for 21 days by H&E staining based immunohistochemistry. The settings on record: in vivo, 504 h, time 21 day. Format: organism-based. Put shortly:
as §5

Series [10] has as its system HeLa. Description: Induction of apoptosis in human HeLa cells assessed as cell membrane integrity loss, chromatin condensation and apoptotic body formation by measuring reduction in green fluorescence intensity at 0.5 uM measured after 24 hrs by AO/EB dual staining based fluorescence microscopy. Format: functional.
Series [11] concerns HeLa. Description: Induction of intracellular reactive oxygen species generation in human HeLa cells at 0.5 uM measured after 24 hrs by DCFH-DA staining based flow cytometry relative to CA-4. It is filed as functional.
In series [12] the test system is HeLa. Description: Potency index, ratio of CA-4 IC50 to test compound IC50 for anticancer activity against human HeLa cells after 72 hrs by MTT assay. Format: functional.
Series [13] has as its system HeLa. Briefly: Antitumor activity against human HeLa cells xenografted in BALB/c mouse assessed as inhibition of tumor volume at 15 mg/kg/day, iv administered for 21 days by caliper analysis. The settings on record: 504 h, time 21 day. Format: functional. Put shortly:
as §3

Series [14] concerns HeLa. Briefly: Induction of cell cycle arrest in human HeLa cells assessed as accumulation at G2/M phase at 0.5 uM measured after 24 hrs by propidium iodide/RNAse staining based flow cytometry (reference value: 10.7%). Format: functional.
The test system of series [15] is HeLa. Briefly: Induction of apoptosis in human HeLa cells assessed as mitochondrial membrane potential dissipation at 0.5 uM incubated for 24 hrs by JC-1 staining based flow cytometry (reference value: 6.6%). It is filed as functional.
Series [16] relates to HeLa. Briefly: Inhibition of cell migration in human HeLa cells at 0.5 uM measured after 24 hrs by wound healing assay (reference value: 61%). Format: functional. The method, boiled down: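 Confluent HeLa monolayers were scratched with a pipette tip and washed with ice-cold PBS. Incubated 24 h at 37 °C in DMEM/10% FBS containing compound. Wounds were photographed at 0 and 24 h and migration distance measured manually.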

The nature of series [17]: Toxicity in BALB/c nude mouse transfected with human HeLa cells assessed as kidney damage at 30 mg/kg/day, iv for 21 days by H&E staining based immunohistochemistry. Format: organism-based. The settings on record: in vivo, 504 h, time 21 day. Put shortly:
as §1

Series [18] deals with HeLa. Briefly: Induction of apoptosis in human HeLa cells assessed as necrotic cells at 0.5 uM measured after 24 hrs by Annexin-V-FITC and PI staining based flow cytometry (reference value: 0.956%). It is filed as functional. The method, boiled down: as §4

As usually defined, the IC50 is the concentration at which inhibition is half-maximal. The term inhibition in vivo denotes the percentage by which the read-out fell short of the control. What is called inhibition is the relative decrease from the control value, in per cent. As for `COc1ccc(/C=C\c2cc(OC)c(OC)c(OC)c2)cc1OC(=O)c1cccc(Cn2cc(CCOC(=O)[C@H](N)Cc3cn(C)c4ccccc34)nn2)c1`, the result in the series on HeLa [1] and in the series with HeLa [10] was Active. For the same compound, the Activity entry in series [2] is “Non-Toxic”; with HeLa [4] it was 41.1%; in series [6], “Non-Toxic”; in [7] it was “Non-Toxic”; in series [8], “Non-Toxic”; in series [9] it was “Non-Toxic”. Also, the Activity is 76.27% in the series with HeLa [14], 68.8% in the series with HeLa [15], “Non-Toxic” in series [17] and 0.637% in the series on HeLa [18]. Besides, the results for the IC50 in the series with PC-3 and with HUVEC were 460 nM and 1520 nM, respectively. The inhibition in vivo at 30 mg/kg/day in the series on HeLa [3] came out at 65.8%. The inhibition entry in the series with HeLa [5] is “Active”. Moreover, on Tubulin (Homo sapiens), the inhibition result was “Dose-dependent effect”. Moreover, the figures for the “fold change (FC)” value with HeLa [11] and in the series on HeLa [12] were 2.3 and 3, respectively. Moreover, the inhibition in vivo at 15 mg/kg/day in the series on HeLa [13] came out at 50.7%. The inhibition at 0.5 µM in the series on HeLa [16] amounted to 88%.
